Common to all, as to format: functional
Experiment [1] deals with Candida albicans. As to the kind of experiment: Antifungal activity against Candida albicans KCCM 50235 after 1 day. The conditions noted are these: KCCM 50235, 24 h. A digest of the protocol:
(§1)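 MIC found by twofold broth dilution in modified Sabouraud dextrose broth. Approximately 1 × 10⁵ cells/mL inoculated. Final agent concentrations ranged from 0.2 to 50.0, compared against fluconazole and 5-fluorocytosine. Read after 1 day at 37 °C.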

The test system of experiment [2] is Aspergillus flavus. As to the kind of experiment: Antifungal activity against Aspergillus flavus KCCM 11899 after 2 days. The conditions noted are these: KCCM 11899, 48 h. The method in brief: (§2)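 Twofold broth dilution in modified Sabouraud dextrose broth. Inoculum about 1 × 10⁵ cells/mL. Agents tested at final concentrations of 0.2 to 50.0, with fluconazole and 5-fluorocytosine as standards.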

Experiment [3] concerns Cryptococcus neoformans. As to the kind of experiment: Antifungal activity against Cryptococcus neoformans KCCM 50564 after 1 day. The note with it: KCCM 50564, 24 h. A digest of the protocol: as §1
The test system of experiment [4] is Aspergillus niger. Nature of the experiment: Antifungal activity against Aspergillus niger KCTC 1231 after 2 days. The conditions noted are these: KCTC 1231, 48 h. The method in brief: as §2
The subject of experiment [5] is Pichia kudriavzevii. Nature of the experiment: Antifungal activity against Candida krusei KCCM 11655 after 1 day. The note with it: KCCM 11655, 24 h. A digest of the protocol:
as §1

Experiment [6] deals with Candida tropicalis. As to the kind of experiment: Antifungal activity against Candida tropicalis KCCM 50662 after 1 day. The conditions noted are these: KCCM 50662, 24 h. The method in brief:
as §1

In brackets after ≈: the same amount, converted by molar mass.

For the compound `COC(=O)c1c(N)oc2c(C)c(C)c(O)cc12`, the MIC in experiment [1] was found to be 50 µg/mL (≈ 213 µM); in experiment [2], 25 µg/mL (≈ 106 µM); in experiment [3], 25 µg/mL (≈ 106 µM); in experiment [4], 6.3 µg/mL (≈ 26.8 µM); in experiment [5] it was 25 µg/mL (≈ 106 µM); in experiment [6], 50 µg/mL (≈ 213 µM).

In the case of `COC(=O)c1c(N)oc2cc(C)c(O)cc12`, the MIC was determined as 25 µg/mL (≈ 113 µM) in experiment [1]; 25 µg/mL (≈ 113 µM) in experiment [2]; 12.5 µg/mL (≈ 56.5 µM) in experiment [3]; 12.5 µg/mL (≈ 56.5 µM) in experiment [4]; 3.2 µg/mL (≈ 14.5 µM) in experiment [5]; 25 µg/mL (≈ 113 µM) in experiment [6].

Take `COC(=O)c1c(N)oc2ccc(O)cc12`: the MIC in experiment [1] came out at 1.6 µg/mL (≈ 7.72 µM); in experiment [2] it was 12.5 µg/mL (≈ 60.3 µM); in experiment [3], 12.5 µg/mL (≈ 60.3 µM); in experiment [4] it was 3.2 µg/mL (≈ 15.4 µM); in experiment [5], 6.3 µg/mL (≈ 30.4 µM); in experiment [6] it was 3.2 µg/mL (≈ 15.4 µM).

`CCOC(=O)c1c(N)oc2ccc(O)cc12`: the MIC was 1.6 µg/mL (≈ 7.23 µM) in experiment [1]; 6.3 µg/mL (≈ 28.5 µM) in experiment [2]; 12.5 µg/mL (≈ 56.5 µM) in experiment [3]; 3.2 µg/mL (≈ 14.5 µM) in experiment [4]; 12.5 µg/mL (≈ 56.5 µM) in experiment [5]; 3.2 µg/mL (≈ 14.5 µM) in experiment [6].

Regarding `COC(=O)c1c(N)oc2cc(Cl)c(O)cc12`, the minimal inhibitory concentration (MIC) in experiment [1] came to 25 µg/mL (≈ 103 µM); in experiment [2] it was 6.3 µg/mL (≈ 26.1 µM); in experiment [3] it was 12.5 µg/mL (≈ 51.7 µM); in experiment [4], 6.3 µg/mL (≈ 26.1 µM); in experiment [5], 25 µg/mL (≈ 103 µM); in experiment [6], 12.5 µg/mL (≈ 51.7 µM).

As for `CCOC(=O)c1c(N)oc2cc(Cl)c(O)cc12`, the minimum inhibitory concentration (MIC) was 12.5 µg/mL (≈ 48.9 µM) in experiment [1]; 12.5 µg/mL (≈ 48.9 µM) in experiment [2]; 50 µg/mL (≈ 196 µM) in experiment [3]; 25 µg/mL (≈ 97.8 µM) in experiment [4]; 25 µg/mL (≈ 97.8 µM) in experiment [5]; 12.5 µg/mL (≈ 48.9 µM) in experiment [6].

`CCOC(=O)c1c(N)oc2c(C)cc(O)c(C)c12`: the MIC in experiment [1] was determined as 6.3 µg/mL (≈ 25.3 µM); in experiment [2] it was 12.5 µg/mL (≈ 50.1 µM); in experiment [3], 12.5 µg/mL (≈ 50.1 µM); in experiment [4], 12.5 µg/mL (≈ 50.1 µM); in experiment [5], 3.2 µg/mL (≈ 12.8 µM); in experiment [6], 6.3 µg/mL (≈ 25.3 µM).

Take `Cc1cc2oc(N)c(C#N)c2cc1O`: the MIC in experiment [1] is 50 µg/mL (≈ 266 µM); in experiment [2] it was 12.5 µg/mL (≈ 66.4 µM); in experiment [3], 3.2 µg/mL (≈ 17 µM); in experiment [4], more than 50 µg/mL; in experiment [5], 0.8 µg/mL (≈ 4.25 µM); in experiment [6], more than 50 µg/mL.

`N#Cc1c(N)oc2ccc(O)cc12`: the minimal inhibitory concentration (MIC) in experiment [1] was 12.5 µg/mL (≈ 71.8 µM); in experiment [2] it was 12.5 µg/mL (≈ 71.8 µM); in experiment [3] it was 12.5 µg/mL (≈ 71.8 µM); in experiment [4] it was 6.3 µg/mL (≈ 36.2 µM); in experiment [5], 25 µg/mL (≈ 144 µM); in experiment [6], 6.3 µg/mL (≈ 36.2 µM).

For `Cc1c(O)ccc(O)c1C`, the minimal inhibitory concentration (MIC) in experiment [1] was 50 µg/mL (≈ 362 µM); in experiment [2], 12.5 µg/mL (≈ 90.5 µM); in experiment [3], 12.5 µg/mL (≈ 90.5 µM); in experiment [4], 50 µg/mL (≈ 362 µM); in experiment [5], 25 µg/mL (≈ 181 µM); in experiment [6], more than 50 µg/mL.

For `COC(=O)c1c(N)oc2c(C)c(C)c(O)c(Sc3ccccc3)c12`, the minimum inhibitory concentration (MIC) in experiment [1] was found to be 25 µg/mL (≈ 72.8 µM); in experiment [2], 25 µg/mL (≈ 72.8 µM); in experiment [3] it was 1.6 µg/mL (≈ 4.66 µM); in experiment [4] it was 12.5 µg/mL (≈ 36.4 µM); in experiment [5] it was 6.3 µg/mL (≈ 18.3 µM); in experiment [6] it was 25 µg/mL (≈ 72.8 µM).

Take `COC(=O)c1c(N)oc2c(C)c(C)c(O)c(Sc3ccc(C)cc3)c12`: the MIC worked out at 25 µg/mL (≈ 69.9 µM) in experiment [1]; 25 µg/mL (≈ 69.9 µM) in experiment [2]; 6.3 µg/mL (≈ 17.6 µM) in experiment [3]; 25 µg/mL (≈ 69.9 µM) in experiment [4]; 3.2 µg/mL (≈ 8.95 µM) in experiment [5]; 25 µg/mL (≈ 69.9 µM) in experiment [6].

On to `COC(=O)c1c(N)oc2c(C)c(C)c(O)c(Sc3ccc(C)c(C)c3)c12`, for which the MIC in experiment [1] was 25 µg/mL (≈ 67.3 µM); in experiment [2], 3.2 µg/mL (≈ 8.61 µM); in experiment [3], 1.6 µg/mL (≈ 4.31 µM); in experiment [4], 12.5 µg/mL (≈ 33.7 µM); in experiment [5], 3.2 µg/mL (≈ 8.61 µM); in experiment [6], 25 µg/mL (≈ 67.3 µM).

As to `COC(=O)c1c(N)oc2c(C)c(C)c(O)c(Sc3cccc(F)c3)c12`, the MIC in experiment [1] is more than 50 µg/mL; in experiment [2] it was 3.2 µg/mL (≈ 8.85 µM); in experiment [3], 6.3 µg/mL (≈ 17.4 µM); in experiment [4], 1.6 µg/mL (≈ 4.43 µM); in experiment [5] it was 25 µg/mL (≈ 69.2 µM); in experiment [6], 50 µg/mL (≈ 138 µM).

Consider `COC(=O)c1c(N)oc2c(C)c(C)c(O)c(Sc3cccc(C)c3)c12`, for which the minimal inhibitory concentration (MIC) in experiment [1] is more than 50 µg/mL; in experiment [2], more than 50 µg/mL; in experiment [3], 1.6 µg/mL (≈ 4.48 µM); in experiment [4], more than 50 µg/mL; in experiment [5], more than 50 µg/mL; in experiment [6], more than 50 µg/mL.

Regarding `COC(=O)C(C#N)C1=C(Cl)C(=O)C(C)=C(C)C1=O` (stereo not drawn), the minimal inhibitory concentration (MIC) in experiment [1] was found to be 50 µg/mL (≈ 187 µM); in experiment [2], 12.5 µg/mL (≈ 46.7 µM); in experiment [3], 6.3 µg/mL (≈ 23.5 µM); in experiment [4] it was 25 µg/mL (≈ 93.4 µM); in experiment [5], 25 µg/mL (≈ 93.4 µM); in experiment [6] it was 50 µg/mL (≈ 187 µM).

`OC(Cn1cncn1)(Cn1cncn1)c1ccc(F)cc1F` [FLUCONAZOLE]: the MIC in experiment [1] is 50 µg/mL (≈ 163 µM); in experiment [2], 25 µg/mL (≈ 81.6 µM); in experiment [3], 6.3 µg/mL (≈ 20.6 µM); in experiment [4], 12.5 µg/mL (≈ 40.8 µM); in experiment [5] it was 12.5 µg/mL (≈ 40.8 µM); in experiment [6], 6.3 µg/mL (≈ 20.6 µM).

`Nc1nc(=O)[nH]cc1F` [FLUCYTOSINE]: the MIC in experiment [1] worked out at 6.3 µg/mL (≈ 48.8 µM); in experiment [2] it was 6.3 µg/mL (≈ 48.8 µM); in experiment [3], 12.5 µg/mL (≈ 96.8 µM); in experiment [4], 12.5 µg/mL (≈ 96.8 µM); in experiment [5] it was 12.5 µg/mL (≈ 96.8 µM); in experiment [6], 6.3 µg/mL (≈ 48.8 µM).
